Assay results: ChEMBL document CHEMBL3120083, “Discovery of N-[4-[6-tert-butyl-5-methoxy-8-(6-methoxy-2-oxo-1H-pyridin-3-yl)-3-quinolyl]phenyl]methanesulfonamide (RG7109), a potent inhibitor of the hepatitis C virus NS5B polymerase” (J Med Chem, 2014)
Values after ≈ are worked out from the molar mass of the structure shown.

Experiments:
Hepatitis C virus [1] = assay: Antiviral activity against Hepatitis C virus genotype 1b Con1 infected in human 2209-23 cells after 72 hrs by luciferase reporter gene assay; type: functional, organism-based, Hepacivirus hominis; details: isolate Con1, 2209-23, 72 h
Summary of the method: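 Stable GT-1b Con1 subgenomic replicon cell line expressing a renilla luciferase reporter, used as the readout of inhibition. EC50 from luciferase signal, n 2.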

Hepatitis C virus [2] = assay: Antiviral activity against Hepatitis C virus genotype 1a H77 infected in human 2209-23 cells after 72 hrs by luciferase reporter gene assay; type: functional, organism-based, Hepacivirus hominis; details: genotype 1a H77, 2209-23, 72 h
Hepatitis C virus [3] = assay: Ratio of EC50 for Hepatitis C virus genotype 1b Con1 in presence of human serum to EC50 for Hepatitis C virus genotype 1b Con1; type: functional, Hepacivirus hominis, isolate Con1
Hepatitis C virus [4] = assay: Ratio of EC50 for Hepatitis C virus genotype 1a H77 in presence of human serum to EC50 for Hepatitis C virus genotype 1a H77; type: functional, Hepacivirus hominis
Hepatitis C virus [5] = assay: Antiviral activity against Hepatitis C virus genotype 1b Con1 infected in human 2209-23 cells after 72 hrs by luciferase reporter gene assay in presence of 40% human serum; type: functional, organism-based, Hepacivirus hominis; details: isolate Con1, 2209-23, 72 h
Hepatitis C virus [6] = assay: Antiviral activity against Hepatitis C virus genotype 1a H77 infected in human 2209-23 cells after 72 hrs by luciferase reporter gene assay in presence of 40% human serum; type: functional, organism-based, Hepacivirus hominis; details: genotype 1a H77, 2209-23, 72 h
[7] = Ratio of EC50 for Hepatitis C virus genotype 1a H77 to EC50 for Hepatitis C virus genotype 1b Con1; type: functional
[8] = Thermodynamic solubility of the compound; type: physicochemical; details: read-out: Therm_solubility
[9] = Inhibition of N-terminal 6xHis-tagged Hepatitis C virus genotype 1b Con1 NS5B polymerase containing 21-amino acid deletion at C-terminus expressed in Escherichia coli using radiolabeled UTP as substrate after 2 hrs by scintillation counting analysis; parameters: species or system Hepatitis C virus (isolate Con1)
Summary of the method: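 GT-1b Con1 NS5B polymerase (NS5B570n-Con1) activity assay run with RNA template at 3 nM and enzyme at 3 nM. IC50 reported in nM.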

COc1c(C(C)(C)C)cc(-n2ccc(=O)[nH]c2=O)c2ccc(-c3ccc(NS(C)(=O)=O)cc3)nc12
EC50 (Hepatitis C virus [1]): 12 nM | EC50 (Hepatitis C virus [2]): 83 nM

COc1c(C(C)(C)C)cc(N2CCC(=O)NC2=O)c2ncc(-c3ccc(NS(C)(=O)=O)cc3)cc12
Ratio EC50 (Hepatitis C virus [3]): 1.7 | Ratio EC50 (Hepatitis C virus [4]): 1.7 | EC50 (Hepatitis C virus [5]): 3.5 nM | EC90 (Hepatitis C virus [5]): 20 nM | EC50 (Hepatitis C virus [6]): 10 nM | EC90 (Hepatitis C virus [6]): 48 nM | Ratio EC50 [7]: 1.4 | EC50 (Hepatitis C virus [1]): 3.2 nM | EC50 (Hepatitis C virus [2]): 4.6 nM

COc1c(C(C)(C)C)cc(-c2cn(C)c(=O)[nH]c2=O)c2ncc(-c3ccc(NS(C)(=O)=O)cc3)cc12
EC50 (Hepatitis C virus [1]): 1.5 nM | EC50 (Hepatitis C virus [2]): 3 nM

Cc1ccc(-c2cc(C(C)(C)C)cc3cc(N4CCCC(CNS(C)(=O)=O)C4)cnc23)c(=O)[nH]1 (stereo not drawn)
solubility thermodynamic [8]: 66 µg/mL (≈ 137 µM) | IC50 [9]: 625 nM | EC50 (Hepatitis C virus [2]): > 1000 nM

COc1c(C(C)(C)C)cc(-c2ccc[nH]c2=O)c2ncc(N3CC(CNS(C)(=O)=O)C3)cc12
IC50 [9]: 3.5 nM | EC50 (Hepatitis C virus [2]): 532 nM
